HSF1 activator: increases HSF-1 driven luciferase reporter signal. AID 504408. NIH3T3-HGL HSF-1 luciferase reporter, MG132, 8 h; 100% = twice DMSO control signal. activation, % at 9 µM. 1.7% of 300,000 active;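 active = mean replicate activation of at least 50% with a set share of replicates each reaching 50%; inconclusive = only one of those two conditions met; inactive = mean below 50% and too few replicates reaching it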
697 NFkB inh: lowers PMA/ionomycin-induced NF-kB signal in 697 B cells | 697 B-cell NF-kB luciferase reporter, 16 h | inhibition, % at 4 µM | 0.33% of 330,000 active | AID 435022; in the data active = inhibition above about 35%
Jurkat NFkB inh: lowers PMA/ionomycin-induced NF-kB signal in Jurkat cells. PMA/ionomycin-induced NF-kB luciferase reporter, luminescence. inhibition, % at 4 µM. 0.53% of 330,000 active; in the data active = inhibition above about 50%
T cruzi inh: T. cruzi replication inhibition; inhibition, % (test concentration not listed); T. cruzi beta-gal in NIH3T3, luminescence, 90 h; AID 1885; 1.4% of 300,000 active;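 active = mean inhibition across valid replicates above about 55%, limit read from the data; inconclusive = mean below that limit but half or more replicates reach it; inactive = mean below it, under half of replicates reach it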;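 also: signal also drops with host cell toxicity which is not excluded here; higher percent means less beta-gal luminescence so fewer parasites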
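System: NIH/3T3 fibroblasts plus reporter T. cruzi. Medium: DMEM plus 2% FBS. Probe or stimulus: 5000 reporter trypomastigotes per well. Compound: single 50 nL compound addition per well in DMSO. Incubation: co-culture of at least 90 h after 3 h attachment. Detection: GalScreen β-gal luminescence, detergent lysis, 60 min. Evaluation: parasite load inhibition, %.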
HSF1 inh: HSF1 inhibition; 0.77% of 300,000 active; NIH3T3-HGL HSE-luciferase, MG132-induced, luminescence 8 h; hits give low values; activity change, negative = inhibition, % at 7.5 µM (by protocol);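 active = more than half of replicate wells show activity change below -50%, luminescence cut by over half; inconclusive = some wells, but at most half, below -50%; inactive = no replicate well below -50%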;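 also: luciferase reports HSF-1 transcriptional activity via heat shock element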
GPR7 antagonist: antagonists of human GPR7 (neuropeptides B/W receptor 1); P48145; GPR7-expressing cells, fluorescence antagonist assay; inhibition, % at 4.4 µM; 1.1% of 290,000 active; AID 1861; in the data active = inhibition above about 16%, passing the limit was not always enough;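 also: cells stimulated with the agonist NPW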
Target sequence (P48145 whole entry, looked up): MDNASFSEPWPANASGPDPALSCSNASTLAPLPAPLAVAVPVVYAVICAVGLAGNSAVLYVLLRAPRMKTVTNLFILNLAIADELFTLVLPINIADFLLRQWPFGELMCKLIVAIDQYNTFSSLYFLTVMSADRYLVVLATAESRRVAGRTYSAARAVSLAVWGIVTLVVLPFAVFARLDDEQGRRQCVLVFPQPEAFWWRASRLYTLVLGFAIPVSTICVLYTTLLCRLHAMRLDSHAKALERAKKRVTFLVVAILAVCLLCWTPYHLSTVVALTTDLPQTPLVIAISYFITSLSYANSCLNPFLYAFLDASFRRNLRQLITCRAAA
Large screens that a line does not name were inactive. Compounds with a hit are over-represented: about 4.8% of the library has one in this group of screens.

Cc1ccc2[nH]c(O)c(N=Nc3ccccc3C)c2c1	HSF1 inh -63.4
CO[C@H]1O[C@@H]2O[C@@]3(C)CC[C@H]4[C@H](C)CC[C@@H]([C@H]1C)[C@@]24OO3	none (no result: GPR7 antagonist)
COCCN(CC(=O)Nc1cccc(C)c1C)C(=O)Cc1sc(C)nc1-c1ccc(F)cc1	none (no result: HSF1 activator, T cruzi inh, HSF1 inh, GPR7 antagonist)
O=C(N=Nc1c(O)[nH]c2ccc(Br)cc12)c1cc(-c2cccs2)nc2ccccc12	T cruzi inh 56.4 (no result: 697 NFkB inh, Jurkat NFkB inh)
Cc1ccc(S(=O)(=O)N2CCC(=O)N(CCOC(=O)NCc3ccccc3)CC2)cc1	none (no result: HSF1 activator, T cruzi inh, HSF1 inh)
N#C/C(=C\c1ccccn1)c1nc2ccccc2s1	HSF1 activator 82.7, GPR7 antagonist 21.3
CCOC(=O)c1sc(-c2ccc(F)cc2)cc1NC(=O)Nc1ccccc1OC	none
CCN(c1ccccc1)S(=O)(=O)c1cc(C(=O)Nc2ccc(Br)cc2)ccc1F	T cruzi inh 57
FC(F)(F)c1cc(-c2ccco2)nc2ncnn12	none
CN(C)S(=O)(=O)c1cc(NC(=O)COC(=O)CCSc2ccc(Cl)cc2)ccc1Cl	GPR7 antagonist 20.8
COc1cc(-c2cc(C(=O)Nc3ccc(S(=O)(=O)NCc4ccco4)cc3)c3ccccc3n2)cc(OC)c1OC	T cruzi inh 56
C[C@H](NC(=O)c1nc[nH]c1C(=O)NC1CCNCC1)C(=O)OCc1ccccc1	none (no result: HSF1 activator, T cruzi inh, HSF1 inh, GPR7 antagonist)
COc1cc(C2C=C(C34CC5CC(CC(C5)C3)C4)NC(=S)N2)cc(OC)c1OC (stereo not given)	none
CC1CCN(C(c2ccc(N(C)C)cc2)c2nnnn2Cc2ccc(F)cc2)CC1 (stereo not given)	none
CN(CC(=O)Nc1ccccc1Br)C(=O)CN1CCN(Cc2ccc(Cl)cc2)CC1	none (no result: HSF1 activator, T cruzi inh, HSF1 inh, GPR7 antagonist)
CCCOc1ccc(NC(=O)C2CC(=O)N3CCCN=C3S2)cc1 (stereo not given)	none
COc1cccc(COC(=O)c2cc(=O)[nH]c3ccc(S(=O)(=O)N4CCOCC4)cc23)c1OC	none (no result: GPR7 antagonist)
Cn1c(=O)[nH]c(=O)c2c1nc(Br)n2CCCSc1nc2ccccc2o1	T cruzi inh 63
C=CCOc1ccc(C(c2c(C)n(C)n(-c3ccccc3)c2=O)c2c(C)n(C)n(-c3ccccc3)c2=O)cc1	HSF1 inh -84.6
O=C(CNCCc1ccc(Cl)cc1)Nc1ccc(C(=O)N2CCCCC2)cc1	T cruzi inh 62
COc1ccc(Nc2nc(NCC3CCCO3)c3ccccc3n2)c(OC)c1 (stereo not given)	T cruzi inh 68.4
COc1cccc(OC)c1C(=O)Nc1nc2cc3c(cc2s1)OCO3	none
CSc1cccc(NC(=O)CN(C)S(=O)(=O)c2ccccc2)c1	HSF1 activator 66.7
CC(C)c1nnc(NC(=O)C2CCN(C(=O)c3ccco3)CC2)s1	HSF1 inh -64.0
Cc1cc(C)cc(NCc2ccncc2)c1	none
COc1ccc(C2c3c(ncn(CCN4CCOCC4)c3=N)Oc3ccc4ccccc4c32)cc1OC (stereo not given)	none
CCc1ccc(C(=O)/C=C/c2ccc([N+](=O)[O-])o2)cc1	HSF1 activator 155
C/C=C/c1ccc(OCC(=O)Nc2cc(OC)c(OC)c(OC)c2)c(OC)c1	HSF1 inh -52.3
Cn1c(=O)c2c(nc(Sc3ncnn3CC(=O)N3CCOCC3)n2C)n(C)c1=O	HSF1 inh -88.5
Cc1ccc(NC2=C/C(=N\S(=O)(=O)c3cccs3)c3ccccc3C2=O)c(C)c1	T cruzi inh 57, HSF1 inh -95
COCCCNC(=O)Cn1cnc2sc(C)c(S(=O)(=O)N3CCN(c4ccccc4OC)CC3)c2c1=O	HSF1 inh -72
Cc1ccc(C(=O)c2cc3ccccc3o2)cc1[N+](=O)[O-]	HSF1 activator 64.4
O=[N+]([O-])c1ccc(/C=[N+](\[O-])[C@@H]2CCCC[C@@H]2/[N+]([O-])=C/c2ccc([N+](=O)[O-])o2)o1	HSF1 activator 70.7
Cc1c(NC(=O)Nc2ccc([N+](=O)[O-])cc2)c(=O)n(-c2ccccc2)n1C	HSF1 activator 57.9
COc1ccc(C(=O)O)cc1S(=O)(=O)NCCN(C)C	none
Cc1ccc(C)c(Nc2ncccc2C(=O)NCc2cccs2)c1	HSF1 activator 55.3
O=C(Nc1ncc(Cc2ccc(C(F)(F)F)cc2)s1)c1ccc(-c2cccc([N+](=O)[O-])c2)o1	none
COC(=O)Cc1cc(C)cc2c(=O)cc(-c3ccoc3)oc12	none (no result: GPR7 antagonist)
COc1ccc(CCN(C)CCC(=O)Nc2cc(C)ccc2C)cc1OC	none
C=CCNC(=S)N/N=C/c1ccc(OCc2ccccc2Cl)cc1	T cruzi inh 64.9
COC(=O)c1[nH]c2cc(OC)c(OC)cc2c1NC(=O)CN1C[C@H]2C[C@@H](C1)c1cccc(=O)n1C2	none (no result: HSF1 activator, T cruzi inh, HSF1 inh, GPR7 antagonist)
CCCCCCCC[n+]1cccc(C(=O)N(CC)CC)c1	none
Cc1cc(C)n(Cc2ccc(Cl)cc2Cl)c(=O)c1S(=O)(=O)c1ccccc1	HSF1 activator 59.4
Cn1ccc(C(=O)N/N=C/c2ccncc2)n1	HSF1 activator 78.2
Cc1cc(C)c[n+](-c2[nH]c(=O)sc2/C=N/NC([S-])=Nc2ccccc2)c1	none
CN(CCOc1ccccc1)CC(=O)Nc1ccc(Cl)c(S(=O)(=O)N(C)C)c1	T cruzi inh 66.6
CC1(C)CC2CC(C)(CN2C(=O)COC(=O)c2ccc(NC(=O)CC#N)cc2)C1 (stereo not given)	none (no result: HSF1 activator, T cruzi inh, HSF1 inh, GPR7 antagonist)
CC(=O)Nc1ccc2nc(NC(=O)c3cccs3)sc2c1	none
CC1(c2ccc(OC(F)F)cc2)NC(=O)N(CC(=O)Nc2ccc(S(N)(=O)=O)cc2)C1=O (stereo not given)	none
O=C(Nc1cc(Sc2nc3ccccc3s2)cc([N+](=O)[O-])c1)c1ccccc1F	T cruzi inh 65
COc1cc(C(=O)NNc2nc3cc4c(cc3s2)OCO4)cc(OC)c1OC	HSF1 activator 62
O=C(c1ccc(F)cc1)c1cc2ccccc2o1	none
O=C(N/N=C/c1ccc(Cl)cc1Cl)c1ccc2nc[nH]c2c1	none
Oc1c(C(Nc2ccccn2)c2ccccn2)ccc2cccnc12 (stereo not given)	T cruzi inh 55
COC(=O)COc1ccc2c(=O)c(-c3ccccc3)coc2c1	none
O=C(CN1CC(=O)Oc2ccccc21)OCC(=O)c1ccccc1	HSF1 activator inconclusive
CCOC(=O)c1c(NC(=O)C2COc3ccccc3O2)sc(C(C)=O)c1C (stereo not given)	none
COc1cccc(C(=O)Nc2cccc(SC)c2)c1	HSF1 activator 62
Cc1[nH]cnc1C(=O)N/N=C/c1ccc([N+](=O)[O-])s1	T cruzi inh 57
O=C1Nc2ccc(S(=O)(=O)NCC3CCCO3)c3cccc1c23 (stereo not given)	none (no result: HSF1 activator, T cruzi inh, HSF1 inh)
Cc1ccc(NC(=O)CCNS(=O)(=O)c2ccc3c(c2)CCC(=O)N3)c(Br)c1	none
Cc1cc(C(=O)COC(=O)c2ccco2)c(C)n1Cc1ccco1	HSF1 inh -75.4
CC[C@H](C)[C@@H](CN[C@H](CCCCNC)CNC)NCC1CCCC1	none
Cc1ccc(-c2csc3nc[nH]c(=O)c23)c(C)c1	HSF1 activator 95.0
NS(=O)(=O)c1ccc(CCNCC#Cc2ccccc2)cc1	HSF1 inh -70.9

Bioassay records as filed in PubChem.
